Reference: ChEMBL document CHEMBL1126975 (J Med Chem, 1993)

Legend:
[1] = target: T1, Amine oxidase [flavin-containing] B (Rattus norvegicus, UniProt P19643); assay: In vitro inhibitory activity on rat brain MAO-B.
T1 sequence (P19643 whole entry): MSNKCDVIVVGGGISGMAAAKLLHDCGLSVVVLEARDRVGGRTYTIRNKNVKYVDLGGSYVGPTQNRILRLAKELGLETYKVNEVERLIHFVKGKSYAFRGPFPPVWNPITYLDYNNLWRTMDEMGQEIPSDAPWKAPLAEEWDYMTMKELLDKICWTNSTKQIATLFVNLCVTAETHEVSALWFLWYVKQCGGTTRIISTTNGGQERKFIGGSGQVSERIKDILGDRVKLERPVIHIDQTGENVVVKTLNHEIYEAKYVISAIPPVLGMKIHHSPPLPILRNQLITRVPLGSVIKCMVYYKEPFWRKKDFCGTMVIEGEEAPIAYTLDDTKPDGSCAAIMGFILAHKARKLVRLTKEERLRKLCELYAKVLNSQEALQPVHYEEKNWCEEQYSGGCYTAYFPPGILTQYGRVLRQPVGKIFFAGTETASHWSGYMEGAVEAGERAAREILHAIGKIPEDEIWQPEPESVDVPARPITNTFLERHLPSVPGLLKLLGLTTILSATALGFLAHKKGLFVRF
Method in brief: (§1)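 Radiochemical assay at 37 °C, pH 7.4: MAO A with 10 μM [14C]5-HT, MAO B with 5 μM [14C]PEA. Drug preincubated 20 min with enzyme. Three experiments in duplicate.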

[2] = target: T1, Amine oxidase [flavin-containing] B; assay: Ex-Vivo Time course of evaluation for the percentage inhibition of MAO-B for 0.5 hr at single dose 5 mg/kg through oral gavage (p<0.001); assay type: organism-based; set-up: dose 5 mg/kg, route oral
Method in brief: (§2)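 Fasted male Sprague-Dawley rats (150 g) dosed orally by gavage, drug suspended in Tween 80 plus 0.5% methylcellulose; vehicle controls. The 100 mg/kg arm was dosed daily for 9 days. Four rats per time point; brains frozen and homogenized in 0.1 M phosphate pH 7.4. Assayed at 37 °C with 8 μM [14C]PEA for 1 min; toluene/ethyl acetate extraction. Percent inhibition vs control, mean ± SEM.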

[3] = target: T1, Amine oxidase [flavin-containing] B; assay: Ex-Vivo Time course of evaluation for the percentage inhibition of MAO-B for 1 hr at single dose 5 mg/kg through oral gavage (p<0.001); assay type: organism-based; set-up: dose 5 mg/kg, route oral; method in brief: as §2
[4] = target: T2, Amine oxidase [flavin-containing] A (Rattus norvegicus, UniProt P21396); assay: In vitro inhibitory activity on rat brain by monoamine oxidase A (MAO-A); method in brief: as §1
T2 sequence (P21396 whole entry): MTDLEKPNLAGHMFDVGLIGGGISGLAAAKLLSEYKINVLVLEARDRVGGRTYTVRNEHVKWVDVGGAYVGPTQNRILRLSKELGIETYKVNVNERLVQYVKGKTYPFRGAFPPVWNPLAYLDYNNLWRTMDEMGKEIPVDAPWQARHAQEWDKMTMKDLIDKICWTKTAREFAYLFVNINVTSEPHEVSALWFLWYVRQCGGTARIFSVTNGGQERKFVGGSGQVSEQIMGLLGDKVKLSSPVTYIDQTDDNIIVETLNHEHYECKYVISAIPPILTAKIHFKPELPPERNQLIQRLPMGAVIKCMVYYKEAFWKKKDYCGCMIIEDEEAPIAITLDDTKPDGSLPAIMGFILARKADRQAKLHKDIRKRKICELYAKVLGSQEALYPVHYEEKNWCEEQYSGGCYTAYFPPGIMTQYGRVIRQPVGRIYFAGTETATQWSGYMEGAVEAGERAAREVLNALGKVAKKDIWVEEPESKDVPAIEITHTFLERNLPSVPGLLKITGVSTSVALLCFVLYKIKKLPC

[5] = target: T1, Amine oxidase [flavin-containing] B; assay: Ex-Vivo percentage inhibition of MAO-B after 24 hr single 5 mg/kg dose by oral gavage; assay type: organism-based; set-up: dose 5 mg/kg, route oral
Method in brief: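 Ex vivo oral gavage in fasted male Sprague-Dawley rats (Tween 80 / 0.5% methylcellulose), four rats per group. Brain homogenate taken 24 h after dosing. MAO B assayed with 8 μM [14C]PEA, 1 min at 37 °C; percent inhibition vs vehicle control.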

[6] = target: T1, Amine oxidase [flavin-containing] B; assay: Ex-Vivo Time course of evaluation for the percentage inhibition of MAO-B for 48 hr at single dose 5 mg/kg through oral gavage; assay type: organism-based; set-up: dose 5 mg/kg, route oral; method in brief: as §2
[7] = target: T1, Amine oxidase [flavin-containing] B; assay: Ex-Vivo Time course of evaluation for the percentage inhibition of MAO-B for 4 hr at single dose 5 mg/kg through oral gavage (p<0.001); assay type: organism-based; set-up: dose 5 mg/kg, route oral; method in brief: as §2
[8] = target: T2, Amine oxidase [flavin-containing] A; assay: In Vitro evaluation for the inhibitory activity on rat brain by MAO-A at 100 uM; No Inhibition
Method in brief: (§3)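 Male Sprague-Dawley rat brain crude mitochondrial fraction, 0.195 mg protein/mL. Radiochemical assay at 37 °C, pH 7.4: MAO A with 10 μM [14C]5-HT, MAO B with 5 μM [14C]PEA. Drug preincubated 20 min with enzyme. […] Three experiments in duplicate.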

[9] = target: T1, Amine oxidase [flavin-containing] B; assay: Compound was evaluated for the reversibility test for the percentage inhibition of MAO B at 6.25 nM after the test at 12.5 nM
Method in brief: (§4)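 Rat brain crude mitochondrial fraction (1.94 mg protein/mL) preincubated 1 h at 37 °C with or without inhibitor at 6.25 or 12.5 nM. Then diluted 200-fold in 100 mM phosphate pH 7.4 with 100 μM PEA, held 4 h at 37 °C, pelleted, and washed 1 h in buffer without PEA. Assayed under standard conditions (PEA 1 min); percent inhibition vs control.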

[10] = target: T1, Amine oxidase [flavin-containing] B; assay: Compound was evaluated for the reversibility test for the percentage inhibition of MAO B at 6.25 nM before the test at 12.5 nM
[11] = target: T1, Amine oxidase [flavin-containing] B; assay: Compound was evaluated for the time-dependence inhibition of MAO-B at 0 minute pre-incubation periods
Method in brief: (§5)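 Male Sprague-Dawley rat brain crude mitochondrial fraction, MAO B. Drug preincubated with enzyme at 37 °C for 0, 20, 30 or 60 min, then radiochemical assay with 5 μM [14C]PEA at pH 7.4. IC50 read graphically from 9–12 concentrations; three experiments in duplicate.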

[12] = target: T1, Amine oxidase [flavin-containing] B; assay: Compound was evaluated for the time-dependence inhibition of MAO-B at 20 minutes pre-incubation periods; method in brief: as §5
[13] = target: T1, Amine oxidase [flavin-containing] B; assay: Compound was evaluated for the time-dependence inhibition of MAO-B at 30 minutes pre-incubation periods; method in brief: as §5
[14] = target: T1, Amine oxidase [flavin-containing] B; assay: Compound was evaluated for the time-dependence inhibition of MAO-B at 60 minutes preincubation periods; method in brief: as §5
[15] = target: T1, Amine oxidase [flavin-containing] B; assay: Ex-Vivo Time course of evaluation for the percentage inhibition of MAO-B for 1 hr at single dose 1 mg/kg through oral gavage (p<0.001); assay type: organism-based; set-up: dose 1 mg/kg, route oral; method in brief: as §2
[16] = target: T1, Amine oxidase [flavin-containing] B; assay: Ex-Vivo Time course of evaluation for the percentage inhibition of MAO-B for 1 hr at single dose 100 mg/kg through oral gavage (p<0.001); assay type: organism-based; set-up: dose 100 mg/kg, route oral
[17] = target: T1, Amine oxidase [flavin-containing] B; assay: Ex-Vivo Time course of evaluation for the percentage inhibition of MAO-B for 1 hr at single dose 1500 mg/kg through oral gavage (p<0.001); assay type: organism-based; set-up: dose 1500 mg/kg, route oral; method in brief: as §2
[18] = target: T1, Amine oxidase [flavin-containing] B; assay: Ex-Vivo Time course of evaluation for the percentage inhibition of MAO-B for 24 hr at single dose 1 mg/kg through oral gavage (not significant Wilcoxom''s test); assay type: organism-based; set-up: dose 1 mg/kg, route oral; method in brief: as §2
[19] = target: T1, Amine oxidase [flavin-containing] B; assay: Ex-Vivo Time course of evaluation for the percentage inhibition of MAO-B for 24 hr at single dose 100 mg/kg through oral gavage; assay type: organism-based; set-up: dose 100 mg/kg, route oral
[20] = target: T1, Amine oxidase [flavin-containing] B; assay: Ex-Vivo Time course of evaluation for the percentage inhibition of MAO-B for 24 hr at single dose 1500 mg/kg through oral gavage; assay type: organism-based; set-up: dose 1500 mg/kg, route oral
[21] = target: T2, Amine oxidase [flavin-containing] A; assay: Compound was evaluated for the time-dependence inhibition of MAO-A at 60 minutes of preincubated period. values are same with or without pre-incubation
[22] = target: T1, Amine oxidase [flavin-containing] B; assay: Ex-Vivo Time course of evaluation for the percentage inhibition of MAO-B for 24 hr at single dose 1500 mg/kg through oral gavage (p<0.001); assay type: organism-based; set-up: dose 1500 mg/kg, route oral; method in brief: as §2
[23] = target: T2, Amine oxidase [flavin-containing] A; assay: In Vitro evaluation for the inhibitory activity on rat brain by MAO-A; method in brief: as §3
[24] = target: T1, Amine oxidase [flavin-containing] B; assay: Compound was evaluated for the reversibility test for the percentage inhibition of MAO B at 6.25 nM after the test; method in brief: as §4
[25] = target: T1, Amine oxidase [flavin-containing] B; assay: Compound was evaluated for the reversibility test for the percentage inhibition of MAO B at 6.25 nM before the test
[26] = target: T1, Amine oxidase [flavin-containing] B; assay: Ex-Vivo Time course of evaluation for the percentage inhibition of MAO-B for 4 hr at single dose 1 mg/kg through oral gavage (p<0.001); assay type: organism-based; set-up: dose 1 mg/kg, route oral; method in brief: as §2
[27] = Selectivity for B form was estimated by the ratio of IC50 (MAO A) at 60 min to that of (MAO B)
[28] = target: T1, Amine oxidase [flavin-containing] B; assay: Ex-Vivo Time course of evaluation for the percentage inhibition of MAO-B for 0.5 hr at single dose 1 mg/kg through oral gavage [p<0.01 (Bonferroni's test)]; assay type: organism-based; set-up: dose 1 mg/kg, route oral; method in brief: as §2
[29] = target: T1, Amine oxidase [flavin-containing] B; assay: Ex-Vivo Time course of evaluation for the percentage inhibition of MAO-B for 24 hr at once-daily dose for 9 days 100 mg/kg through oral gavage (p<0.001)
[30] = target: T1, Amine oxidase [flavin-containing] B; assay: Ex-Vivo Time course of evaluation for the percentage inhibition of MAO-B for 1 hr at single dose 5 mg/kg through oral gavage; assay type: organism-based; set-up: dose 5 mg/kg, route oral; method in brief: as §2
[31] = target: T1, Amine oxidase [flavin-containing] B; assay: Ex-Vivo Time course of evaluation for the percentage inhibition of MAO-B for 0.5 hr at single dose 5 mg/kg through oral gavage; assay type: organism-based; set-up: dose 5 mg/kg, route oral; method in brief: as §2
[32] = target: T1, Amine oxidase [flavin-containing] B; assay: Ex-Vivo Time course of evaluation for the percentage inhibition of MAO-B for 4 hr at single dose 5 mg/kg through oral gavage; assay type: organism-based; set-up: dose 5 mg/kg, route oral; method in brief: as §2
[33] = target: T2, Amine oxidase [flavin-containing] A; assay: In Vitro evaluation for the inhibitory activity on rat brain by MAO-A at 100 uM; method in brief: as §3

## N#CCCn1nc(-c2ccc(OCc3ccc(Cl)cc3)cc2)oc1=O
[1]
  IC50: 7.5 nM
[2]
  inhibition at 5 mg/kg: 30%
[3]
  inhibition at 5 mg/kg: 54%
[4]
  IC50: 3300 nM
[5]
  inhibition at 5 mg/kg: -6%
[6]
  inhibition at 5 mg/kg: 6%
[7]
  inhibition at 5 mg/kg: 47%

## N#CCCCn1nc(-c2ccc(OCc3ccccc3)cc2)oc1=O
[1]
  IC50: 410 nM
[8]
  IC50: Not Active

## C#CCN(C)[C@H](C)Cc1ccccc1 [SELEGILINE]
[9]
  inhibition at 0.00625 µM: 21%
[10]
  inhibition at 0.00625 µM: 21%

## N#CCCn1nc(-c2ccc(OCc3ccccc3)cc2)oc1=O
[11]
  IC50: 25 nM
[12]
  IC50: 2.7 nM
[13]
  IC50: 2.2 nM
[14]
  IC50: 1.4 nM
[1]
  IC50: 2.2 nM
[2]
  inhibition at 5 mg/kg: 69%
[15]
  inhibition at 1 mg/kg: 86%
[16]
  inhibition at 100 mg/kg: 90%
[17]
  inhibition at 1500 mg/kg: 91%
[3]
  inhibition at 5 mg/kg: 87%
[18]
  inhibition at 1 mg/kg: 18%
[19]
  inhibition at 100 mg/kg: 3%
[20]
  inhibition at 1500 mg/kg: 2%
[21]
  IC50: > 100000 nM
[22]
  inhibition at 1500 mg/kg: 74%
[5]
  inhibition at 5 mg/kg: 18%
[23]
  Inhibition: 10%
[24]
  inhibition at 0.00625 µM: 102%
[25]
  inhibition at 0.00625 µM: 35%
[26]
  inhibition at 1 mg/kg: 75%
[7]
  inhibition at 5 mg/kg: 83%
[27]
  Selectivity: > 71400
[28]
  inhibition at 1 mg/kg: 34%
[29]
  inhibition at 100 mg/kg: 73%

## O=c1oc(-c2ccc(OCc3ccccc3)cc2)nn1CCO
[11]
  IC50: 33 nM
[12]
  IC50: 4.6 nM
[13]
  IC50: 4.4 nM
[14]
  IC50: 4.6 nM
[1]
  IC50: 3.7 nM
[30]
  inhibition at 5 mg/kg: 82%
[21]
  IC50: 140000 nM
[4]
  IC50: 140000 nM
[5]
  inhibition at 5 mg/kg: 8%
[31]
  inhibition at 5 mg/kg: 65%
[32]
  inhibition at 5 mg/kg: 70%
[27]
  Selectivity: 30400

## CC(C#N)n1nc(-c2ccc(OCc3ccccc3)cc2)oc1=O (centres undefined)
[1]
  IC50: 48000 nM
[33]
  inhibition at 100 µM: 4%
